CHOP UPR activ = apoptotic UPR (CHOP) activation. CHO-CHOP luciferase reporter, luminescence; percent of tunicamycin response over DMSO baseline. activation, % at 10 µM. 330,000 tested, 0.34% active;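 active = at 10 µM dose, activation of 40% or more, normalized to positive control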;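 also: 100% = tunicamycin at 10 µg/mL and 0% = DMSO alone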
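Assay system: CHO-CHOP cells, stable luciferase reporter of PERK-eIF2a-CHOP signalling / Buffer or medium: F12 plus 10% serum / Compound dosing: one dose, 10 µM in 0.5% DMSO / Times: 6 h compound treatment, 37 °C / Technique: luciferase luminescence / Read-out: % reporter activation, DMSO baseline versus tunicamycin full activation / Benchmarks: tunicamycin and DMSO controls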
CHOP inh = inhibitors of CHOP induction in ER stress response. CHO-K1 CHOP-promoter luciferase, tunicamycin-induced, 15-18 h. inhibition, % at 10 µM. 220,000 tested, 3.8% active;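 active = compounds that reduced the stress-induced luciferase reporter signal by more than about 70% of percent inhibition, limit read from the data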;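 also: 0% = tunicamycin plus vehicle and 100% = wells without tunicamycin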
TLR4 MyD88 comp = inhibitors of human TLR4-MyD88 binding | inhibition, % at 8.4 µM | O00206+Q99836 | 200,000 tested, 0.18% active | HeLa CL3-4 TLR4/MyD88 BLA complementation, FRET ratio; in the data active = inhibition above about 25%;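 also: 0% = vehicle and 100% = reference inhibitor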
TLR9-MyD88 inh = TLR9-MyD88 interaction inhibition | CHO BLA complementation TLR9-MyD88, CCF4 FRET ratio | Q9NR96+Q99836 | inhibition, % at 4.98 µM | 340,000 tested, 0.21% active;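 active = inhibition above the mean over all tested compounds plus 3 SD, cut at about 21% in these data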;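 also: 0% = DMSO only wells and 100% = clavulanate BLA inhibitor control wells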
XBP1 UPR activ = activators of adaptive arm of unfolded protein response (XBP1). CHO-XBP1 luciferase reporter, IRE1-XBP1 UPR activation, luminescence; percent of tunicamycin response, DMSO as zero. 330,000 tested, 0.33% active. activation, % at 20 µM;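 active = versus positive control, 20 µM dose yields 30% or more activation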;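 also: 100% = tunicamycin at 10 µg/mL and 0% = DMSO only wells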
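Material: CHO-XBP1 cells stably carrying IRE1-XBP1-driven luciferase reporter | Medium: F12 with 10% serum | Compound dosing: 20 µM single concentration, DMSO 1% | Incubation: Overnight seeding at 37 °C, 6 h compound treatment at 37 °C | Detection: Steady-Glo luminescence read | Read-out basis: % activation of reporter signal versus tunicamycin and DMSO controls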
NOD2-RIPK2 inh = inhibitors of human NOD2-RIPK2 interaction; O43353; CHO BLA complementation NOD2-RIPK2, CCF4 ratio; inhibition, % at 4.98 µM; 360,000 tested, 0.38% active; AID 624267; in the data active = inhibition above about 21%;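 also: 0% = vehicle only and 100% = reference blocker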
Target sequence (O43353 whole entry, looked up): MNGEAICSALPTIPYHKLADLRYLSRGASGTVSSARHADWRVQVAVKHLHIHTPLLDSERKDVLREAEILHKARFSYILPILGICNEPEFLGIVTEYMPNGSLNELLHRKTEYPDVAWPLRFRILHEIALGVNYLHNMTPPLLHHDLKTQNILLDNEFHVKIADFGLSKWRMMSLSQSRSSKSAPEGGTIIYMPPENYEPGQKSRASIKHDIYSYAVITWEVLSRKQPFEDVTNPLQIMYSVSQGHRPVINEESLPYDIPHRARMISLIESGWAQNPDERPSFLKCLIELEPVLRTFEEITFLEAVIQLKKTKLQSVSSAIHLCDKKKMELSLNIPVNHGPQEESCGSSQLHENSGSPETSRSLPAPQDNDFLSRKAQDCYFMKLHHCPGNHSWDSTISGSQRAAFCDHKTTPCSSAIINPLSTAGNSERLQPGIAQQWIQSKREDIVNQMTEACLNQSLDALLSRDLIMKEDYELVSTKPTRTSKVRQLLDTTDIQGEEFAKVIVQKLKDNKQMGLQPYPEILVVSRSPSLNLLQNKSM
TLR9-MyD88 cf = TLR9-MyD88 interaction inhibition, confirmation; CHO TLR9/MyD88 BLA complementation, CCF4 FRET ratio; shares compounds with TLR9-MyD88 inh; 680 tested, 51% active; inhibition, % at 4.98 µM;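 active = mean inhibition across three repeats above about 21% taken from the earlier screen, limit read from the data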;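 also: blue over green emission ratio reports constitutive TLR9 MyD88 association via BLA complementation; 0% = DMSO vehicle wells and 100% = clavulanate BLA inhibitor wells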
BLA counter-1 = beta-lactamase reporter inhibition, counter-screen artifact | shares compounds with TLR9-MyD88 inh | CHO-BLA cells, CCF4 FRET ratio, BLA reporter | 680 tested, 7% active | inhibition, % at 4.98 µM;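 active = mean inhibition above a 50% cutoff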;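 also: counterscreen of TLR9-MyD88 hits on CMV-driven BLA in CHO-K1 cells; 0% = DMSO alone and 100% = clavulanate blocking BLA; higher means less blue over green ratio so more BLA blockade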
TLR9 CHO cytotox = CHO cell toxicity counter-screen for TLR9-MyD88 inhibitors; shares compounds with TLR9-MyD88 inh; TLR9-MyD88 CHO cells cytotoxicity, luminescence; inhibition, % at 4.98 µM; 680 tested, 39% active; AID 588336; in the data active = inhibition above about 11%
NOD2-RIPK2 conf = NOD2-RIPK2 interaction inhibition confirmed; inhibition, % at 4.98 µM; CHO cells, NOD2-RIPK2 BLA complementation, CCF4 FRET; shares compounds with NOD2-RIPK2 inh; 1,200 tested, 70% active;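 active = mean inhibition across replicates above a set limit taken from the earlier primary screen, cut at about 21% in these data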;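 also: 0% = DMSO-only wells and the high end = clavulanate BLA-blocked wells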
BLA counter-2 = NOD2-RIPK2 counterscreen BLA reporter activity; shares compounds with NOD2-RIPK2 inh; CHO BLA reporter, CCF4 FRET ratio; inhibition, % at 4.98 µM; 1,200 tested, 57% active; AID 624371;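 active = mean inhibition above the low-control mean inhibition plus three low-control SD, cut at about 11% in these data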;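 also: 0% = DMSO only wells and 100% = clavulanate high control wells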
* = called active by the depositor. The entries come from a sample that favours hits as a whole.

CS(=O)(=O)c1ncc(Cl)c(C(=O)Nc2ccc3ccccc3c2)n1 was read as CHOP inh 105*, TLR4 MyD88 comp 15, TLR9-MyD88 inh 45*, NOD2-RIPK2 inh 79*, TLR9-MyD88 cf 51*, BLA counter-1 31, TLR9 CHO cytotox 99*, NOD2-RIPK2 conf 72* and BLA counter-2 41*.
`COC(=O)c1scc2c(=O)cc(C(F)(F)F)[nH]c12` gave CHOP UPR activ -1, CHOP inh -6, TLR9-MyD88 inh 63*, XBP1 UPR activ -2, NOD2-RIPK2 inh 72*, TLR9-MyD88 cf 50*, BLA counter-1 55*, TLR9 CHO cytotox -2, NOD2-RIPK2 conf 74* and BLA counter-2 78*.
Screening COc1ccc(C[C@@H]2OC3(C=CC(=O)C=C3)O[C@H]2Cc2ccc(OC)cc2)cc1 returned TLR9-MyD88 inh 39*, NOD2-RIPK2 inh 92*, TLR9-MyD88 cf 44*, BLA counter-1 33, TLR9 CHO cytotox 98*, NOD2-RIPK2 conf 93* and BLA counter-2 38*.
For Cc1cc(Cl)ccc1OCC(=O)NCCCCc1ccccc1 the results were CHOP UPR activ 1, CHOP inh -16, TLR4 MyD88 comp -8, TLR9-MyD88 inh 6, XBP1 UPR activ -2 and NOD2-RIPK2 inh -2.
`C=C(CN(C)C)C(=O)c1ccc2c(c1)OCO2` gave TLR9-MyD88 inh -1 and NOD2-RIPK2 inh 4.
`COc1ccc(C2C=C(c3ccccc3)Nc3ncnn32)cc1` (configuration not stated) gave CHOP UPR activ 5, CHOP inh 4, TLR4 MyD88 comp 14, TLR9-MyD88 inh 39*, XBP1 UPR activ 0, NOD2-RIPK2 inh 46*, TLR9-MyD88 cf 4, BLA counter-1 8, TLR9 CHO cytotox -1, NOD2-RIPK2 conf -3 and BLA counter-2 -4.
CCCCNc1ccc2c3c(cccc13)C(=O)N(CCCC)C2=O was read as CHOP inh -36, TLR9-MyD88 inh 67*, NOD2-RIPK2 inh 63*, TLR9-MyD88 cf 50*, BLA counter-1 49, TLR9 CHO cytotox 11*, NOD2-RIPK2 conf 77* and BLA counter-2 79*.
For COC(=O)c1ccc(Cn2c(O)c(N=O)c3ccccc32)o1 the results were CHOP UPR activ -1, CHOP inh 23, TLR4 MyD88 comp -3, TLR9-MyD88 inh 26*, XBP1 UPR activ -1, NOD2-RIPK2 inh 2, TLR9-MyD88 cf 8, BLA counter-1 7 and TLR9 CHO cytotox 3.
For Cc1ccccc1-n1sc2cc(F)ccc2c1=O the results were CHOP UPR activ 2, CHOP inh 30, TLR4 MyD88 comp 0, TLR9-MyD88 inh 36*, XBP1 UPR activ -3, NOD2-RIPK2 inh 34*, TLR9-MyD88 cf 21*, BLA counter-1 3, TLR9 CHO cytotox 100*, NOD2-RIPK2 conf 47* and BLA counter-2 19*.
`O=C(NCc1cc(C(F)(F)F)ccc1Cl)c1cccc2c1C(=O)c1ccc(N3CCC(N4CCCCC4)CC3)cc1S2(=O)=O` gave TLR9-MyD88 inh 47*, NOD2-RIPK2 inh 61*, TLR9-MyD88 cf 43*, BLA counter-1 52*, TLR9 CHO cytotox 24*, NOD2-RIPK2 conf 69* and BLA counter-2 68*.
For COC(=O)[C@]12CCCCC=C1N(Cc1cccc3ccccc13)C(=O)[C@H](CC(=O)NCCCCc1ccccc1)C2 the results were NOD2-RIPK2 inh -8.
Cn1c(O)c(/C=N/NC(=O)c2cc3ccccc3cc2O)c2ccccc21 was read as CHOP UPR activ 2, TLR9-MyD88 inh 31*, XBP1 UPR activ 0, NOD2-RIPK2 inh 17, TLR9-MyD88 cf 23*, BLA counter-1 16 and TLR9 CHO cytotox 25*.
`O=C(OCC(=O)N1CCN(c2ccccc2)CC1)c1cc(F)c(F)cc1Cl` gave TLR9-MyD88 inh -7, NOD2-RIPK2 inh 21*, NOD2-RIPK2 conf -14 and BLA counter-2 -4.
`CC(OC(=O)/C(C#N)=C/c1ccc(N(C)C)cc1)C(=O)NCc1ccco1` (configuration not stated) gave CHOP UPR activ 4, TLR9-MyD88 inh 24*, XBP1 UPR activ 0, NOD2-RIPK2 inh 4, TLR9-MyD88 cf 8, BLA counter-1 9 and TLR9 CHO cytotox -4.
For O=S(=O)(NC1CCN(S(=O)(=O)c2ccc3c(c2)OCCO3)C1)c1c(F)cccc1F (configuration not stated) the results were CHOP UPR activ 0, TLR9-MyD88 inh -2, XBP1 UPR activ -1 and NOD2-RIPK2 inh -9.
Screening CCCCCN(C(=O)CCC(=O)OCC(=O)N1CCC(C)CC1)c1c(N)n(CCCC)c(=O)[nH]c1=O returned CHOP UPR activ -2, TLR9-MyD88 inh -19, XBP1 UPR activ 0 and NOD2-RIPK2 inh 1.
COc1cc(N2C(=O)C=CC2=O)ccc1N1C(=O)C=CC1=O was read as TLR9-MyD88 inh 39*, NOD2-RIPK2 inh 26*, TLR9-MyD88 cf 64*, BLA counter-1 44 and TLR9 CHO cytotox 101*.
O=C(Nc1nc2ccc(F)cc2s1)C1=COCCO1 was read as CHOP UPR activ -6, TLR9-MyD88 inh 0, XBP1 UPR activ -8 and NOD2-RIPK2 inh -5.

Screening data as filed in PubChem.
